For data set [1], the target named is T1, Tyrosine-protein kinase JAK3 (Homo sapiens, UniProt P52333).
T1 sequence (P52333 whole entry): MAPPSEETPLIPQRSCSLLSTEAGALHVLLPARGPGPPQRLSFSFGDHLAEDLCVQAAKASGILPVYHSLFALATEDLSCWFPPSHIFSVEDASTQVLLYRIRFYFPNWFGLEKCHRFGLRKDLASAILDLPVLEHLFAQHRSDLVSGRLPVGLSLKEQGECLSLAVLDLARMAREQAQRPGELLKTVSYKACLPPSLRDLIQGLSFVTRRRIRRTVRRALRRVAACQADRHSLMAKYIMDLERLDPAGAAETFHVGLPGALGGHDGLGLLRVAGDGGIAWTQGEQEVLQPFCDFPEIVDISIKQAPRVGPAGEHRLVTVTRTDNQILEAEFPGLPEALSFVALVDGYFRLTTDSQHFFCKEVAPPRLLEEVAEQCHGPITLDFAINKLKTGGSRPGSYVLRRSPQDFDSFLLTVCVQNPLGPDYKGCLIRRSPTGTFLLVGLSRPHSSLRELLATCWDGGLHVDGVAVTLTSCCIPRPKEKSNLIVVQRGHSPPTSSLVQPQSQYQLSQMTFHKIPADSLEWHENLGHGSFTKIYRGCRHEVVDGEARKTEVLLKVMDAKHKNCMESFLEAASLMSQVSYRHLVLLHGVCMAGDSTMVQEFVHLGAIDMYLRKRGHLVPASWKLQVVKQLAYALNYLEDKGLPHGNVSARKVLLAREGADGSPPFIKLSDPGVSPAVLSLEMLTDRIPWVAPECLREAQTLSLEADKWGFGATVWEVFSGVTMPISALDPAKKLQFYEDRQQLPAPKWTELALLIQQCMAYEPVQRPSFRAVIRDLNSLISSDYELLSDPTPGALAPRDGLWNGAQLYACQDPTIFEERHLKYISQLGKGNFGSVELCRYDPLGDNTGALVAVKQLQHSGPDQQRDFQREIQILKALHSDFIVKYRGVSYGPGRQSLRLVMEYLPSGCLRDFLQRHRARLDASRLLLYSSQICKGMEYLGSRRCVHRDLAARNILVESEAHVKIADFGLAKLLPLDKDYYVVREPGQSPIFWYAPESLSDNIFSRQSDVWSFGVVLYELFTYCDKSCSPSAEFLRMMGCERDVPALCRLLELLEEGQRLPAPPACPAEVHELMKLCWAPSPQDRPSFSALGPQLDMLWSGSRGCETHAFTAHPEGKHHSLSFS
The data set is described as follows: Inhibition of Jak3 (unknown origin).

Data set [2] has as its target Tyrosine-protein kinase JAK1 (Homo sapiens, UniProt P23458). The data set is described as follows: Inhibition of Jak1 (unknown origin).
Data set [3] can be described thus: Cytotoxicity against mouse BA/F3 cells expressing TEL-Jak2 after 72 hrs by MTS assay. In kind it is functional. The settings on record: BaF3, 72 h. A digest of the protocol:
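BaF3 TEL-Jak2 cells. Growth inhibition measured by MTS tetrazolium colorimetric read-out and reported as GI50.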
In general terms: Tetrazolium assays rely on reduction of a dye to a coloured formazan, in cell work by metabolically active cells.

The target of data set [4] is Tyrosine-protein kinase JAK2 (Homo sapiens, UniProt O60674). The data set is described as follows: Inhibition of Jak2 (unknown origin).
Data set [5] can be described thus: Volume of distribution at steady state in Wistar rat at 10 mg/kg, po and 3 mg/kg, iv. In kind it is ADME, organism-based. As to conditions: in vivo, read-out: Vdss. In short, it runs like this:
(§1)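 Rat pharmacokinetics. Oral dose 10 mg/kg in 0.1% HPMC. IV dose 3 mg/kg in 40% DMA/40% PEG/20% saline. Clearance, half-life, Vdss and oral bioavailability derived from the plasma profiles.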

Data set [6] is described as follows: Clearance in Wistar rat at 10 mg/kg, po and 3 mg/kg, iv. The settings on record: in vivo. Type of data set: ADME, organism-based. In short, it runs like this: as §1
Data set [7] in a line: Volume of distribution at steady state in beagle dog at 2.5 mg/kg, iv. In kind it is ADME, organism-based, Canis lupus familiaris. On the set-up: dose 2.5 mg/kg, route intravenous. The settings on record: in vivo, read-out: Vdss. In short, it runs like this:
(§2)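 Male beagle dogs. Oral dose 10 mg/kg in 0.1% HPMC, pH 2. IV dose 2.5 mg/kg in 20% TEG/D5W. […] Clearance, Vdss, half-life and oral bioavailability (F%) derived from the plasma profiles.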

Data set [8] has as its system Canis familiaris. The data set can be described thus: AUC (0 to 12 hrs) in beagle dog at 10 mg/kg, po. In kind it is ADME, organism-based, Canis lupus familiaris, Plasma. Set-up: time < 12 hr, dose 10 mg/kg, route oral. As to conditions: in vivo. In short, it runs like this: as §2
The nature of data set [9]: Half life in Wistar rat at 10 mg/kg, po and 3 mg/kg, iv. In kind it is ADME, organism-based. As to conditions: in vivo. A digest of the protocol: as §1
The test system of data set [10] is Canis familiaris. The data set can be described thus: Oral bioavailability in beagle dog at 10 mg/kg. The settings on record: in vivo. Type of data set: ADME, organism-based, Canis lupus familiaris. A digest of the protocol:
as §2

Data set [11] is described as follows: Half life in beagle dog at 10 mg/kg, po. On the set-up: dose 10 mg/kg, route oral. In kind it is ADME, organism-based, Canis lupus familiaris. The settings on record: in vivo. A digest of the protocol: as §2
The nature of data set [12]: Oral bioavailability in Wistar rat at 10 mg/kg. As to conditions: in vivo. In kind it is ADME, organism-based. In short, it runs like this:
as §1

Data set [13] is described as follows: Half life in beagle dog at 2.5 mg/kg, iv. In kind it is ADME, organism-based, Canis lupus familiaris. The settings on record: in vivo. On the set-up: dose 2.5 mg/kg, route intravenous. A digest of the protocol:
as §2

Structures are written as SMILES. Some results are limits rather than exact numbers.

What is called IC50 is the point on the concentration scale where inhibition reaches its midpoint. Low readings indicate inhibition by little substance, high ones a need for much substance. One may read the GI50 as the concentration at which growth is held to half of that of the control. What is called AUC is the area under the concentration-time curve, a measure of exposure. The half-life is how long it takes for the measured level to halve. Read a low half-life as rapid decline. As usually defined, the bioavailability is dose-corrected exposure relative to a reference, in per cent. Low values mean poor availability, high ones good availability.

Tyrosine-protein kinase JAK1, sequence (P23458 whole entry): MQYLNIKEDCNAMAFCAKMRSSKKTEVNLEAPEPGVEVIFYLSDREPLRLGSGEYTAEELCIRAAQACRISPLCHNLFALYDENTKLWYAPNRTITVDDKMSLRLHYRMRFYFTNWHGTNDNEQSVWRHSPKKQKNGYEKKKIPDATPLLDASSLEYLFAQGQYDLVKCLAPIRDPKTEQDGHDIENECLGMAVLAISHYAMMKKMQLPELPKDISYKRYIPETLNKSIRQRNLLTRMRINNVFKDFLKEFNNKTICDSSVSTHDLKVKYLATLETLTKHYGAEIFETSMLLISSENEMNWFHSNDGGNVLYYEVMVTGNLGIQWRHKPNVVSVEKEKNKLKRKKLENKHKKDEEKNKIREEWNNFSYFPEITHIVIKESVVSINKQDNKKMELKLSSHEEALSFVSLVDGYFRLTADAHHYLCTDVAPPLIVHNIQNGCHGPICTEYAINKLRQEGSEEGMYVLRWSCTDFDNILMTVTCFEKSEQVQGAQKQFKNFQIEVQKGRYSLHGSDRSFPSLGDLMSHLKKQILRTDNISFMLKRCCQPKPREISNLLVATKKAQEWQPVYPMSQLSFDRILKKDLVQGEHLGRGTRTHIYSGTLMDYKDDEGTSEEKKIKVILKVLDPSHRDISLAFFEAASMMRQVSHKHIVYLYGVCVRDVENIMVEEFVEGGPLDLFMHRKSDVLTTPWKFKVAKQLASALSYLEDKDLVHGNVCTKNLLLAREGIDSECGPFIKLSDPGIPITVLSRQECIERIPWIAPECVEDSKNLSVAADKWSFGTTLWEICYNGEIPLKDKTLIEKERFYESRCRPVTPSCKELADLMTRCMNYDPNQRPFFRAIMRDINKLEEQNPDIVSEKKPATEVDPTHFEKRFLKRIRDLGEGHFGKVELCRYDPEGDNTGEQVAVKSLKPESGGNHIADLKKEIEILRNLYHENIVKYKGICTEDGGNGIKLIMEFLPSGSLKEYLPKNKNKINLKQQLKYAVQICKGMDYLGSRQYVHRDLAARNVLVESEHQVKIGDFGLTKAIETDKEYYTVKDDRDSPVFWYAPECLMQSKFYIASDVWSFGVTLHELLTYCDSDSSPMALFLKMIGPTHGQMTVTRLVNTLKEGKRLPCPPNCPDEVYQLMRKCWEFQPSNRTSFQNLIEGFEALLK
Tyrosine-protein kinase JAK2, sequence (O60674 whole entry): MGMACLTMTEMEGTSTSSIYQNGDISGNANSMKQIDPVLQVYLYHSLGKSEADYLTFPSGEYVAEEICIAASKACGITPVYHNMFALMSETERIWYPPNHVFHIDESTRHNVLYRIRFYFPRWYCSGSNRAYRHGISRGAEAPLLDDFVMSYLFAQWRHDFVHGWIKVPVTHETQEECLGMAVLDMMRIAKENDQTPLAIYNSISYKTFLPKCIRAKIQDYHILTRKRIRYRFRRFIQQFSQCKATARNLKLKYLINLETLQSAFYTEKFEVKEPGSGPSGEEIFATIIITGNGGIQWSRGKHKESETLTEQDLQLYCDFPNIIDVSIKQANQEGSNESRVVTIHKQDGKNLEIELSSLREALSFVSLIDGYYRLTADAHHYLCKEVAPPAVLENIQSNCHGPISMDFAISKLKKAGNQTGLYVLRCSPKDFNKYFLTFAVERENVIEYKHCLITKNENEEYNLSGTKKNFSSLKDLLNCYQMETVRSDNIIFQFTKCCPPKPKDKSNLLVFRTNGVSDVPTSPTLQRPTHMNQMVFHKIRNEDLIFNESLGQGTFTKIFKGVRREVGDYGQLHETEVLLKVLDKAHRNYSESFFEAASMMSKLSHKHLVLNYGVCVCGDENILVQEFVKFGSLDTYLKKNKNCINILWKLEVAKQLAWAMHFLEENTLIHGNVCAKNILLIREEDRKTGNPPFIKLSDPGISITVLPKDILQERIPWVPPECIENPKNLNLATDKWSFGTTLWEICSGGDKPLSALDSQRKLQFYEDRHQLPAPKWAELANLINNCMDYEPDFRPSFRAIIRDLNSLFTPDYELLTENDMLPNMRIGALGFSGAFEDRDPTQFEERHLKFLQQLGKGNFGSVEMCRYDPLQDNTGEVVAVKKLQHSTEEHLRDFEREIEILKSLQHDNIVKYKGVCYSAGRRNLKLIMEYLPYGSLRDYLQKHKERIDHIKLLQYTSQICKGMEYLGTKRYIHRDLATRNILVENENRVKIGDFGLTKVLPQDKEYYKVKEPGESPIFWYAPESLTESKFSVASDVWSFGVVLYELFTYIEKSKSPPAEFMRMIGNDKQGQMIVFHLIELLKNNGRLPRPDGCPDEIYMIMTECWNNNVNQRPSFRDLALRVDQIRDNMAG

With `C[C@H](Nc1nc(Nc2cn(C)cn2)c2ccncc2n1)c1ncc(F)cn1`, the concentration for half-maximal inhibition (IC50) amounted to 1.82 µM in [1], 0.028 µM in [2] and 0.012 µM in [4]. Moreover, in data set [3], the 50% growth inhibitory concentration (GI50) is 0.025 µM.
Regarding `COc1ccc2nc(NC(C)c3ncc(F)cn3)nc(Nc3cn(C)cn3)c2c1` (racemic), the IC50 in [1] is > 30 µM; in data set [4], 0.67 µM. Also, the GI50 in [3] was 3 µM.
On to `C[C@H](Nc1nc(Nc2cn(C)cn2)c2nccnc2n1)c1ncc(F)cn1`, for which the IC50 is > 30 µM in [1], 1.5 µM in [2] and 0.8 µM in data set [4]. The molecule also yielded a GI50 in [3] of 0.53 µM.
Regarding `C[C@H](Nc1nc(Nc2cn(C)cn2)c2cnn(C)c2n1)c1ncc(F)cn1`, the results for the IC50 in [1], in [2] and in [4] were 1.44 µM, 0.016 µM and 0.015 µM, respectively. The results for the Vd in data set [5] and in data set [7] were 1.8 L/kg and 2.1 L/kg, respectively. The molecule further displayed a clearance in data set [6] of 1.5 L/h/kg. This molecule also returned an area under the curve (AUC) in data set [8] of 49 µM·h. For the same molecule, the half-life in data set [9] was 1.3 h; in [11], 7.7 h; in data set [13], 6.2 h. Also, the GI50 in [3] turned out to be 0.026 µM. Besides, the F in data set [10] turned out to be 139%. The bioavailability in data set [12] is 90%.
With `C[C@H](Nc1nc(Nc2cn(C)cn2)c2ccccc2n1)c1ncc(F)cn1`, the 50% inhibitory concentration (IC50) was 14.8 µM in [1] and 0.003 µM in data set [4]. In data set [3], this molecule returned a 50% growth inhibitory concentration (GI50) of 0.034 µM.
`C[C@H](Nc1ncc(Cl)c(Nc2cn(C)cn2)n1)c1ncc(F)cn1` returned a GI50 in data set [3] of 0.27 µM. The molecule further returned a half-inhibitory concentration (IC50) in data set [4] of 0.12 µM.
For the molecule `C[C@H](Nc1nc(Nc2cn(C)cn2)c2cc(F)cnc2n1)c1ncc(F)cn1`, the concentration for half-maximal inhibition (IC50) in [1] came out at 30 µM; in [4], 0.49 µM. The molecule also yielded a concentration for 50% growth inhibition (GI50) in data set [3] of 3.1 µM.
`CC(Nc1nc(Nc2cn(C)cn2)c2cn[nH]c2n1)c1ncc(F)cn1` (racemic): the figures for the half-maximal inhibitory concentration (IC50) in [1], in data set [2] and in [4] were 4.62 µM, 0.022 µM and 0.05 µM, respectively. The molecule further showed a GI50 in [3] of 0.11 µM.
With `CC(Nc1nc(Nc2cn(C)cn2)c2cccnc2n1)c1ncc(F)cn1` (racemic), the IC50 in data set [1] amounted to 3.78 µM; in data set [2] it was 0.131 µM; in [4] it was 0.033 µM. The Vd in data set [5] worked out at 2.5 L/kg. The clearance in data set [6] was 6 L/h/kg. Also, the half-life in data set [9] is 0.92 h. In [3], the GI50 is 0.04 µM.
`COc1ccc2c(Nc3cn(C)cn3)nc(NC(C)c3ncc(F)cn3)nc2c1` (racemic): the results for the IC50 in data set [1] and in data set [4] were 13.2 µM and 0.024 µM, respectively. Besides, the Vd in [5] amounted to 6 L/kg. The molecule further registered a clearance in data set [6] of 6.6 L/h/kg. Further, the half-life in data set [9] is 0.98 h. In data set [3], this molecule displayed a GI50 of 0.034 µM.
For `C[C@H](Nc1nc(Nc2cn(C)cn2)c2ccn(C)c2n1)c1ncc(F)cn1`, the IC50 in [1] turned out to be 7.56 µM; in data set [2], 0.024 µM; in [4], 0.027 µM. In addition, growth in data set [3] was halved (GI50) at 0.034 µM.
As for `CC(Nc1nc(Nc2cn(C)cn2)c2ccc(Cl)nc2n1)c1ncc(F)cn1` (racemic), the half-maximal inhibitory concentration (IC50) in data set [1] is > 30 µM; in data set [4] it was < 0.003 µM. The same molecule gave a GI50 in data set [3] of 0.028 µM.
As for `CC(Nc1nc(Nc2cn(C)cn2)c2[nH]ccc2n1)c1ncc(F)cn1` (racemic), the IC50 in data set [1] was 5.88 µM; in [4] it was < 0.003 µM. The molecule also gave a GI50 in data set [3] of 0.099 µM.
In turn, `Cc1csc2c(Nc3cn(C)cn3)nc(N[C@@H](C)c3ncc(F)cn3)nc12` registered an IC50 in [1] of 3.93 µM. For the same molecule, the Vd in data set [5] is 1.2 L/kg. The same molecule returned a clearance in data set [6] of 2.64 L/h/kg. In data set [9], this molecule had a half-life of 0.64 h. This molecule came in with a GI50 in [3] of 0.037 µM.
For `C[C@H](Nc1nc(Nc2cn(C)cn2)c2ccn(C3CC3)c2n1)c1ncc(F)cn1`, the IC50 in [1] came to 2.46 µM; in [2], 0.029 µM; in data set [4], 0.027 µM. This molecule also registered a GI50 in data set [3] of 0.056 µM.
